Screening data from PubChem BioAssay.
A selection: hits, their analogues and other compounds. The true share with any hit is near 2.5%.
ABHD5 PLIN5 PPI: blocks binding of human ABHD5 to perilipin-5; Q00G26+Q8WTS1; Split G. princeps luciferase complementation, luminescence, 4 h; inhibition, % at 4 µM; hit rate 0.78% among 360,000;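 active = inhibition above the mean inhibition across every tested compound plus 3 SD, cut at about 22% in these data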
SENP1 FRET inh: SENP1 (human) catalytic domain inhibition. Q9P0U3. recombinant SENP1 catalytic domain, CyPet-SUMO1-YPet FRET cleavage. inhibition, % at 10 µM. hit rate 0.21% among 360,000. AID 624204;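 active = inhibition at least 30% at 10 µM, raw YFP signal under a set limit, fluorescence ratio 0.5 to 1.5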
Target sequence (Q9P0U3 419-644 limits assumed): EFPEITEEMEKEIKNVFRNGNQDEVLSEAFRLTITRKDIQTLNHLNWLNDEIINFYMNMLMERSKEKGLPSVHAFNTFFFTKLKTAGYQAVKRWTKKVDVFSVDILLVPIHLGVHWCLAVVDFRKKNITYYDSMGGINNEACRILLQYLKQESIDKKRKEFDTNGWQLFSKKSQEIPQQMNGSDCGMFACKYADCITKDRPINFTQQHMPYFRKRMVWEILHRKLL
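System: Recombinant human SENP1 catalytic domain, His6-tagged | Incubation: Enzyme reaction for 50 min at room temperature, dark | Medium: Tris pH 8 with BME, BSA, NP40 and catalase | Also added: 25 nM SUMO1 FRET substrate | Compound: 10 µM single point, 0.5% DMSO | Measured by: FRET fluorescence in CFP and YFP emission channels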
B2AR ag: agonists of human beta-2 adrenergic receptor inducing internalization; P07550; response, % (concentration not given with the values); Am2.2-beta2AR cells, FAP receptor internalization, flow cytometry; hit rate 0.43% among 340,000;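 active = response above a set limit, near 3 SD of response in nonfluorescent compounds, cut at about 42% in these data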
Target sequence (P07550 whole entry, looked up): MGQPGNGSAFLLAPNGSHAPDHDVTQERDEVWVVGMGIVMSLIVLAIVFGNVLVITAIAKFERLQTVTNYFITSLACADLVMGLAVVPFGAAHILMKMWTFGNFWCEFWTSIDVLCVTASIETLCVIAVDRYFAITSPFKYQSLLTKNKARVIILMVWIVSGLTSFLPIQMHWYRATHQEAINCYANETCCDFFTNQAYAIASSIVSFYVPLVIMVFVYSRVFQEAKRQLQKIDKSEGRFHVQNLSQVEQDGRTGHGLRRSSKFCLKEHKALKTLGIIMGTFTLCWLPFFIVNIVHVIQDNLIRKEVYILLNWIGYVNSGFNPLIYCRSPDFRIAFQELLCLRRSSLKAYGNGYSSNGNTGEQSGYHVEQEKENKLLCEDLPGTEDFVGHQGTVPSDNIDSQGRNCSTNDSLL
NadD inh: inhibitors of Staphylococcus aureus NadD; purified NadD enzyme, colorimetric absorbance read-out; inhibition, % at 20 µM; hit rate 0.78% among 360,000; in the data active = inhibition above about 26%
GRK2 aptamer HTS: inhibitors of human GRK2 displacing RNA aptamer; inhibition of aptamer binding, % at 10 µM; hit rate 0.59% among 330,000; bead flow cytometry, FAM-aptamer displacement from GRK2; P25098;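 active = inhibition of aptamer binding above 40%, roughly 3 SD of noise, on plates passing a quality check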;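 note: median bead fluorescence of bound FAM aptamer so fluorescent compounds give negative values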
A number is an active result.

Screening Cc1cc2nc(-c3ccco3)c(CC(C)(C)C)n2c(C)c1Br returned ABHD5 PLIN5 PPI inactive, SENP1 FRET inh inactive and NadD inh inactive.
`Clc1cccc(OCCN2CCN(CCOc3cccc(Cl)c3)CC2)c1` gave ABHD5 PLIN5 PPI 22.8, SENP1 FRET inh inactive, B2AR ag inactive, NadD inh inactive and GRK2 aptamer HTS inactive.
`CCC(=O)N(Cc1cc2ccccc2[nH]c1=O)c1ccccc1OC` gave ABHD5 PLIN5 PPI inactive, SENP1 FRET inh inactive, B2AR ag inactive and NadD inh inactive.
Screening Cc1oc(=O)c(NC(=O)c2ccccc2)cc1C(=O)c1ccccc1 returned ABHD5 PLIN5 PPI 23, SENP1 FRET inh inactive, B2AR ag inactive, NadD inh inactive and GRK2 aptamer HTS inactive.
CC(=O)c1ccc(NC(=O)c2ccc(NC(=O)c3ccco3)cc2)cc1 was read as ABHD5 PLIN5 PPI inactive, SENP1 FRET inh inactive, B2AR ag inactive, NadD inh inactive and GRK2 aptamer HTS 77.0.
`Cc1ccc2c(c1)/C(=C/c1ccccc1C)C(=O)N2` gave ABHD5 PLIN5 PPI inactive, SENP1 FRET inh inactive, B2AR ag inactive, NadD inh inactive and GRK2 aptamer HTS inactive.
Screening N#C/C(=C\c1cc([N+](=O)[O-])c(N2CCCCC2)cc1N1CCCCC1)c1nn(-c2ccccc2)c(N)c1C#N returned ABHD5 PLIN5 PPI inactive, SENP1 FRET inh inactive, B2AR ag inactive, NadD inh 41.9 and GRK2 aptamer HTS inactive.
O=C(COC(=O)/C=C/c1ccco1)Nc1ncc(C(F)(F)F)cc1Cl was read as ABHD5 PLIN5 PPI inactive, SENP1 FRET inh inactive, B2AR ag inactive, NadD inh inactive and GRK2 aptamer HTS 52.
`Cc1cc(C)c[n+](-c2[nH]c(=O)sc2/C=N/NC([S-])=Nc2ccccc2)c1` gave ABHD5 PLIN5 PPI inactive, SENP1 FRET inh 33, B2AR ag inactive, NadD inh inactive and GRK2 aptamer HTS inactive.
CCN1CCN(CCCNC(=O)c2ccc(/C=C3/Sc4ccccc4N(Cc4ccccc4F)C3=O)cc2)CC1 was read as ABHD5 PLIN5 PPI inactive, SENP1 FRET inh inactive, B2AR ag 47.3, NadD inh inactive and GRK2 aptamer HTS inactive.
O=C1OC(c2ccc(Cl)cc2)/C(=C(/O)c2ccccc2)C1=O (centres undefined) was read as ABHD5 PLIN5 PPI 23, SENP1 FRET inh inactive, B2AR ag inactive, NadD inh inactive and GRK2 aptamer HTS inactive.
Screening CC(OC(=O)Nc1ccccc1)C(=O)OC1CCCCC1 (centres undefined) returned ABHD5 PLIN5 PPI inactive, SENP1 FRET inh inactive, B2AR ag inactive and NadD inh inactive.
COc1ccc(CC2(CO)CCN(S(=O)(=O)c3cccc4cccnc34)CC2)cc1 was read as ABHD5 PLIN5 PPI inactive, SENP1 FRET inh inactive, B2AR ag inactive, NadD inh inactive and GRK2 aptamer HTS inactive.
Screening COC(=O)c1ccc(CSc2nc3scc(-c4cccs4)c3c(=O)[nH]2)o1 returned ABHD5 PLIN5 PPI inactive, SENP1 FRET inh inactive, B2AR ag inactive, NadD inh 34.1 and GRK2 aptamer HTS inactive.
Screening Cc1ccc(-c2noc(C3CCCN(S(=O)(=O)c4ccc5ccccc5c4)C3)n2)o1 (centres undefined) returned ABHD5 PLIN5 PPI inactive, SENP1 FRET inh inactive, B2AR ag inactive, NadD inh inactive and GRK2 aptamer HTS inactive.
CCOC(=O)/C=C/C(=O)OCC(=O)Nc1cccc(Br)c1 was read as ABHD5 PLIN5 PPI inactive, SENP1 FRET inh inactive, B2AR ag 42.7, NadD inh inactive and GRK2 aptamer HTS inactive.
`CN1CCS/C1=C/C=C1\SC(=S)N(CC(=O)O)C1=O` gave ABHD5 PLIN5 PPI inactive, SENP1 FRET inh 65.5, B2AR ag inactive, NadD inh inactive and GRK2 aptamer HTS inactive.
Screening O=C(O)c1ccc(-c2ccc(/C=C3\NC(=O)N(Cc4ccc(Cl)cc4)C3=O)o2)cc1Cl returned ABHD5 PLIN5 PPI 28, SENP1 FRET inh inactive, B2AR ag inactive and NadD inh inactive.
O=C1c2ccccc2-c2onc3ccc(NCc4ccco4)c1c23 was read as ABHD5 PLIN5 PPI 22, SENP1 FRET inh inactive, B2AR ag inactive, NadD inh inactive and GRK2 aptamer HTS inactive.
`FC(F)(F)c1ccccc1Cc1c(-c2ccccc2)nc2ccc(Br)cn12` gave ABHD5 PLIN5 PPI inactive, SENP1 FRET inh inactive and NadD inh inactive.
Screening CC(C)(C)c1cnnn1-c1ccc(C(=O)CCl)cc1 returned ABHD5 PLIN5 PPI inactive, SENP1 FRET inh inactive, B2AR ag 44.6, NadD inh inactive and GRK2 aptamer HTS inactive.
Screening COc1ccc(-c2cc(C(=O)NCCN3CCOCC3)no2)cc1OC returned ABHD5 PLIN5 PPI inactive, SENP1 FRET inh inactive, B2AR ag inactive, NadD inh inactive and GRK2 aptamer HTS inactive.
Screening CN(C)CCN1C(=O)c2cccc3cc([N+](=O)[O-])cc(c23)C1=O returned ABHD5 PLIN5 PPI inactive, SENP1 FRET inh 60.1, B2AR ag inactive and NadD inh inactive.
For O=C1N[C@@H](Cc2c[nH]c3ccccc23)COC(=O)[C@H](Cc2ccc(F)cc2)C/C=C\C[C@@H]1CC(=O)N(CCO)Cc1ccccc1 the results were ABHD5 PLIN5 PPI inactive, SENP1 FRET inh inactive, B2AR ag inactive, NadD inh inactive and GRK2 aptamer HTS inactive.
Screening COc1ccc(NC(=O)c2cc(C)nc3ccccc23)cc1S(=O)(=O)N1CCOCC1 returned ABHD5 PLIN5 PPI inactive, SENP1 FRET inh inactive, B2AR ag inactive, NadD inh inactive and GRK2 aptamer HTS inactive.
For CCn1c(SCC(=O)N2CCOCC2)nnc1-c1ccco1 the results were ABHD5 PLIN5 PPI inactive, SENP1 FRET inh inactive, B2AR ag inactive, NadD inh inactive and GRK2 aptamer HTS inactive.
Screening Cn1c(N)c(C(=O)N/N=C/c2ccccc2)sc1=S returned ABHD5 PLIN5 PPI inactive, SENP1 FRET inh inactive, B2AR ag inactive, NadD inh inactive and GRK2 aptamer HTS inactive.
For Cc1cc(C(=O)N/N=C2\CC(=O)c3ccccc32)c(C)n1-c1ccc(F)cc1 the results were ABHD5 PLIN5 PPI inactive, SENP1 FRET inh inactive, B2AR ag inactive, NadD inh 31 and GRK2 aptamer HTS inactive.
COc1ccc(-c2cc(NC=O)c3ncc(-c4ccc(OC)c(OC)c4)n3c2)cc1 was read as ABHD5 PLIN5 PPI inactive, SENP1 FRET inh inactive and NadD inh inactive.
For COC(=O)CCCNC(=O)CC1C(=O)NCCN1Cc1ccoc1 (centres undefined) the results were ABHD5 PLIN5 PPI inactive, SENP1 FRET inh inactive, B2AR ag inactive, NadD inh inactive and GRK2 aptamer HTS inactive.
For Cc1ccc(S(=O)(=O)Nc2cccc(-n3cnnn3)c2)cc1C the results were ABHD5 PLIN5 PPI inactive, SENP1 FRET inh inactive, B2AR ag inactive, NadD inh inactive and GRK2 aptamer HTS inactive.
Screening CCc1cccc(C)c1NC(=O)C1CCCN1C(=O)NCc1ccccc1 (centres undefined) returned ABHD5 PLIN5 PPI inactive, SENP1 FRET inh inactive, B2AR ag inactive, NadD inh inactive and GRK2 aptamer HTS inactive.
